Source: ChEMBL document CHEMBL1129338, “Inhibitors of acyl-CoA:cholesterol O-acyltransferase. synthesis and pharmacological activity of (+/-)-2-dodecyl-alpha-phenyl-N-(2,4,6-trimethoxyphenyl)-2H-tetrazole-5- acetamide and structurally related tetrazole amide derivatives” (J Med Chem, 1996)

Columns and labels:
[1] = biological target: T1, Sterol O-acyltransferase 1 (Rattus norvegicus, UniProt O70536); test: In vitro inhibitory activity against acyl coenzyme A:cholesterol acyltransferase 1 of liver microsomes isolated from cholesterol-fed rats.
T1 sequence (O70536 whole entry): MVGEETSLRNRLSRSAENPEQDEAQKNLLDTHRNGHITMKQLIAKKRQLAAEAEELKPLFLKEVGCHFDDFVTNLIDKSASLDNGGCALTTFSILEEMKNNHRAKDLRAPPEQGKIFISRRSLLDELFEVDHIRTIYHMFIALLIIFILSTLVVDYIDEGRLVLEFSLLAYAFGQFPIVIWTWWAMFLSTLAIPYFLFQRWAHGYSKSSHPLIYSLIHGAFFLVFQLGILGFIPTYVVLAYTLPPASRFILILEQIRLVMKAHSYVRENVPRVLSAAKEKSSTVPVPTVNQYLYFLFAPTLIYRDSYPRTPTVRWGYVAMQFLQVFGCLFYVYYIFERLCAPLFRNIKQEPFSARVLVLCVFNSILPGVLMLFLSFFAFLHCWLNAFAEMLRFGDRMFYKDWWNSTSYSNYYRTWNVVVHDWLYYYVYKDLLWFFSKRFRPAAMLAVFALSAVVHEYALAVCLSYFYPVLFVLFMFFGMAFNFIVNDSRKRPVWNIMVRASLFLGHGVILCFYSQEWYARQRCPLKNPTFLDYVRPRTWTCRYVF
In short: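 ACAT inhibition was measured in hepatic microsomes isolated from cholesterol-fed rats. Each determination was run in triplicate, and IC50 was reported.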

Rattus norvegicus [2] = test: Percent change in total cholesterol (TC) in cholic acid (0.5%)-, cholesterol (1.5%) -, and peanut oil (5.5%)- fed rats at a dose 30 mg/kg.; assay type: functional
Rattus norvegicus [3] = test: Percent change in non High Density Lipoproteins (HDL) in Chronic Cholesterol -Fed rat model at a dose 30 mg/kg
Rattus norvegicus [4] = test: Percent change in High Density Lipoproteins (HDL) in Chronic Cholesterol -Fed rat model at a dose 30 mg/kg; assay type: functional
In short: (§1)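 Rats ate a high-fat, high-cholesterol diet for 14 days. During the second week they received the test compound daily by gavage at 30 mg/kg, in a carboxymethylcellulose/Tween-20 aqueous vehicle. Plasma lipids (total cholesterol, HDL-C, non-HDL-C) were read as percent change.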

Rattus norvegicus [5] = test: % change in total cholesterol in Chronic Cholesterol-Fed rat model at dose 30 mg/kg; assay type: functional; in short: as §1
[6] = biological target: T2, Sterol O-acyltransferase 1 (Mus musculus) (UniProt Q61263); test: In vitro inhibitory activity against acyl coenzyme A:cholesterol acyltransferase 1 in cell culture assay using murine IC-21 macrophages at 0.1 uM
T2 sequence (whole entry): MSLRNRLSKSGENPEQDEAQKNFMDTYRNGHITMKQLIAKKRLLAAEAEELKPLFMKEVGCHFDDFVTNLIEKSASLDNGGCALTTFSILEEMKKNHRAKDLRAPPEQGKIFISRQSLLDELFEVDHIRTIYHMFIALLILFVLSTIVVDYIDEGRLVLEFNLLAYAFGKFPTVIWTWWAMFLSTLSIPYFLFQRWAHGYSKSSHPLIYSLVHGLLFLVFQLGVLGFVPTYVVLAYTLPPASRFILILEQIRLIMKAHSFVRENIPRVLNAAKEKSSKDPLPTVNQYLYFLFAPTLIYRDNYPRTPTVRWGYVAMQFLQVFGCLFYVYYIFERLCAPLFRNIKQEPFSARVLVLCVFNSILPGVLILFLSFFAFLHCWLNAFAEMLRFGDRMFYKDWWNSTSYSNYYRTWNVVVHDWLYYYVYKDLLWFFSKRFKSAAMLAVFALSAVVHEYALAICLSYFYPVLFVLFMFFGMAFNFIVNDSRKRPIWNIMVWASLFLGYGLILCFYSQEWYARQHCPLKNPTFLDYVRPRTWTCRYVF
In short: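 IC-21 mouse macrophages were preincubated 16 h in serum-free DMEM with 20 µM albumin and phosphatidylserine/cholesterol vesicles. The vesicles were sonicated in 150 mM NaCl, 5 mM MOPS, 1 mM EDTA, pH 7.4, and filter-sterilized. Medium was then replaced with serum-free DMEM containing the compound in DMSO at 0.1 µM. Percent inhibition was read, with cell protein measured by the Lowry method.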

Rattus norvegicus [7] = test: In vitro percent decrease in cholesterol activity at 30 mg/kg in acute rat screen; assay type: functional; details: in the assay text read “In vivo” for “In vitro”
In short: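 Rats received a single gavage dose of 30 mg/kg, suspended in carboxymethylcellulose/Tween-20 in water, followed by one high-fat, high-cholesterol meal. The read-out was inhibition of the overnight rise in plasma total cholesterol, as percent change.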

Oryctolagus cuniculus [8] = test: % change in total cholesterol(TC) versus progression control (PC) with out drug intervention in chronic cholesterol-fed rabbit model at a dose of 5 mg/kg; assay type: functional
In short: (§2)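 Male New Zealand rabbits (1-1.5 kg) were meal-fed 50 g/day of chow with 0.5% cholesterol, 3% coconut oil and 3% peanut oil. After 1 week, compound was added to the diet for 2 weeks at 5 or 25 mg/kg. Plasma total cholesterol came from cardiac blood of fasted animals after nitrogen asphyxiation. It was compared with cholesterol-fed progression controls or with T0, the start of drug intervention, when plasma cholesterol was taken 24 h after the drug meal.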

Oryctolagus cuniculus [9] = test: Dose response in cholesterol fed rabbit after oral administration; assay type: functional
In short: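 Cholesterol-fed rabbit model with oral dosing across a dose series, 8 animals per dose. Plasma cholesterol reduction was averaged at each dose. ED50, the dose lowering plasma total cholesterol 50%, was calculated from these mean responses with the median-effect equation.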

Oryctolagus cuniculus [10] = test: % change in total cholesterol(TC) versus progression control (PC) with out drug intervention in chronic cholesterol-fed rabbit model at a dose of 25 mg/kg; assay type: functional; in short: as §2
Oryctolagus cuniculus [11] = test: Percent change in total cholesterol(TC) versus (T0)- at which drug intervention begins at a dose of 25 mg/kg in the chronic cholesterol-fed rabbit model; assay type: functional; in short: as §2
Rattus norvegicus [12] = test: Change in total cholesterol in Chronic Cholesterol-Fed rat model at dose 30 mg/kg; assay type: functional; in short: as §1
Oryctolagus cuniculus [13] = test: Oral bioactivity expressed as %inhibition after 4 hours of drug administration (dose 25 mg/kg) in rabbit bioassay; assay type: functional
In short: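 Plasma was taken before dosing and at 1, 2 and 4 h. Plasma (0.2 mL) was hexane-extracted, dried and redissolved in chloroform/methanol 2:1. It was then tested for ACAT inhibition in the liver microsomal assay alongside spiked standards and a 2.5 µM CI-976 reference.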

Compound | IC50 [1] | inhibition [6] | Change (Rattus norvegicus [2]) | other results
CCCCCCCCCCCCn1nnc(CC(=O)Nc2c(C(C)C)cccc2C(C)C)n1 | 0.005 µM | 91% | <64% | Change (Rattus norvegicus [3]): <63%; Change (Rattus norvegicus [4]): 82%; Change (Rattus norvegicus [5]): <42%
CCCCCCCCCCCCn1nnc(C(C(=O)Nc2c(C(C)C)cccc2C(C)C)c2nnn[nH]2)n1 (stereo unspecified) | > 5 µM | 8% | <37% | –
CCCCCCCCCCCCn1nnc(C(C(=O)Nc2ccccn2)c2ccccc2)n1 (stereo unspecified) | 0.48 µM | 8% | 22% | –
CCCCCCCCCCCCn1nnc(C(=O)Nc2c(C(C)C)cccc2C(C)C)n1 | 1.06 µM | 33% | 23% | –
CCCCCCCCCCCCn1nnc(C(C#N)C(=O)Nc2c(C(C)C)cccc2C(C)C)n1 (stereo unspecified) | > 5 µM | 7% | <75% | –
CCCCCCCCCCCCn1nnc(C(C(=O)Nc2ccc3c(C)cc(C)nc3n2)c2ccccc2)n1 (stereo unspecified) | 1.54 µM | 49% | 8% | –
CCCCCCCCCCCCn1nnc(C(C(=O)Nc2ncccc2C)c2ccccc2)n1 (stereo unspecified) | 0.085 µM | 4% | <52% | –
CCCCCCCCCCCCn1nnc(C(C(=O)NC(C)(C)C)c2ccccc2)n1 (stereo unspecified) | 3.35 µM | 1% | 1% | –
CCCCCCCCCCCCn1nnc(C(C(=O)Nc2c(C(C)C)cccc2C(C)C)c2ccccc2)n1 (stereo unspecified) | – | 47% | <66% | Change (Oryctolagus cuniculus [8]): <61%; ED50 (Oryctolagus cuniculus [9]): 1.2 mg/kg; Decrease (Rattus norvegicus [7]): 66%; Change (Rattus norvegicus [3]): <40%; Change (Oryctolagus cuniculus [10]): <73%; Change (Oryctolagus cuniculus [11]): <43%; Change (Rattus norvegicus [4]): 27%; Change (Rattus norvegicus [12]): <38%; inhibition in vivo at 25 mg/kg (Oryctolagus cuniculus [13]): 96%
CCCCCCCCCCCCn1nnc(C(C(=O)Nc2c(OC)ncnc2OC)c2ccccc2)n1 (stereo unspecified) | 0.013 µM | 39% | <56% | Decrease (Rattus norvegicus [7]): 66%
CCCCCCCCCCCCn1nnc(C(C(=O)Nc2ccccc2)c2ccccc2)n1 (stereo unspecified) | 0.48 µM | 46% | 38% | –
CCCCCCCCCCCCn1nnc(CCC(=O)Nc2c(C(C)C)cccc2C(C)C)n1 | 0.03 µM | 17% | <47% | –
CCCCCCCCCCCCn1nnc(C(C(=O)Nc2ccc(F)cc2F)c2ccccc2)n1 (stereo unspecified) | 0.031 µM | 1% | <70% | –
CCCCCCCCCCCCn1nnc(C(C(=O)Nc2c(C)nn(C)c2C)c2ccccc2)n1 (stereo unspecified) | 0.013 µM | 66% | <62% | Decrease (Rattus norvegicus [7]): 66%; Change (Rattus norvegicus [4]): 28%
CCCCCCCCCCCCn1nnc(C(C(=O)Nc2c(C(C)C)cccc2C(C)C)c2ccccn2)n1 (stereo unspecified) | 0.026 µM | 24% | <64% | –
CCCCCCCCCCCCn1nnc(C(C(=O)NC2CC2)c2ccccc2)n1 (stereo unspecified) | 0.244 µM | 10% | <62% | –

Now from value to compound, other results behind:

IC50 [1] | inhibition [6] | Compound | Change (Rattus norvegicus [2]) | other results
1.76 µM | – | CCCCCCCCCCCCn1nnc(C(F)C(=O)Nc2c(OC)cc(OC)cc2OC)n1 (stereo unspecified) | – | –
0.2 µM | 61% | CCCCCCCCCCCCn1nnc(C(C(=O)Nc2c(OC)cc(OC)cc2OC)c2ccc(OC)cc2)n1 (stereo unspecified) | <57% | –
0.053 µM | 55% | CCCCCCCCCCCCCCCCn1nnc(C(C(=O)Nc2c(OC)cc(OC)cc2OC)c2ccccc2)n1 (stereo unspecified) | <47% | Change (Rattus norvegicus [3]): -9%; Change (Rattus norvegicus [4]): 16%
13.6 µM | 7% | CCCCCCCCCCCCn1nnc(C(C#N)C(=O)Nc2c(OC)cc(OC)cc2OC)n1 (stereo unspecified) | <27% | –
0.059 µM | 23% | CCCCCCCCCCCCn1nnc(C(C(=O)Nc2c(OC)cc(OC)cc2OC)c2ccccn2)n1 (stereo unspecified) | <60% | –
0.659 µM | 0% | CCCCCCCCCCCCn1nnc(C(C(=O)Nc2c(OC)cc(OC)cc2OC)c2ccc(N(C)C)cc2)n1 (stereo unspecified) | <62% | –
0.056 µM | 61% | CCCCCCCCCCCCc1nnn(CC(=O)Nc2c(OC)cc(OC)cc2OC)n1 | <69% | Decrease (Rattus norvegicus [7]): 69%; Change (Rattus norvegicus [3]): <46%; Change (Rattus norvegicus [4]): 3%; Change (Rattus norvegicus [5]): <44%
0.024 µM | 66% | CCCCCCCCCCCCn1nnc(CC(=O)Nc2c(OC)cc(OC)cc2OC)n1 | <60% | –
0.063 µM | 16% | CCCCCCCCCCCCn1nnc(C2(C(=O)Nc3c(OC)cc(OC)cc3OC)CCCC2)n1 | <56% | –
0.036 µM | 46% | CCCCCCCCCCCCn1nnc(C(C(=O)Nc2c(OC)cc(OC)cc2OC)c2ccc(F)cc2)n1 (stereo unspecified) | <68% | Change (Rattus norvegicus [3]): <53%; Change (Rattus norvegicus [4]): 12%
0.049 µM | 77% | CCCCCCCCCCCCn1nnc(C(Cc2ccccc2)C(=O)Nc2c(OC)cc(OC)cc2OC)n1 (stereo unspecified) | <73% | Change (Rattus norvegicus [3]): <50%; Change (Rattus norvegicus [4]): 27%; Change (Rattus norvegicus [5]): <48%; inhibition in vivo at 25 mg/kg (Oryctolagus cuniculus [13]): 0%
0.028 µM | 8% | CCCCCCCCCCCCn1nnc(C(C(=O)Nc2c(OC)cc(OC)cc2OC)C2CCCCC2)n1 (stereo unspecified) | <61% | –
0.48 µM | 9% | CCCCCCCCCCCCn1nnc(CCC(=O)Nc2c(OC)cc(OC)cc2OC)n1 | – | –
0.033 µM | 34% | CCCCCCCCCCCCn1nnc(C(C)(C)C(=O)Nc2c(OC)cc(OC)cc2OC)n1 | <69% | –
0.27 µM | 13% | CCCCCCCCn1nnc(C(C(=O)Nc2c(OC)cc(OC)cc2OC)c2ccccc2)n1 (stereo unspecified) | <39% | –
0.221 µM | 10% | CCCCCCCCCCCCn1nnc(C(C(=O)Nc2c(OC)cc(OC)cc2OC)c2ccc(-c3ccccc3)cc2)n1 (stereo unspecified) | <43% | –
0.006 µM | 95% | CCCCCCCCCCCCc1nnn(CC(=O)Nc2c(C(C)C)cccc2C(C)C)n1 | <68% | Decrease (Rattus norvegicus [7]): 68%; Change (Rattus norvegicus [3]): <81%; Change (Rattus norvegicus [4]): 165%; Change (Rattus norvegicus [5]): <72%
